# Bioassay records from PubChem BioAssay.
# Only some compounds are listed: those with a hit (about 1.5% of all), similar ones and a draw of the others.
# Cardio protect – cardioprotection against H2O2-induced cell death, primary screen, uHTS, H9c2 cells, ATPLite luminescence | H9c2 cardiomyocytes, H2O2 injury protection, 2 h | protection from H2O2 cell death, % at 20 µM | 360,000 compounds, 0.63% hits;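 active = compounds giving at least 50% protection of heart cells from peroxide-induced death in the single-dose screen, raw or plate-pattern-corrected value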;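 also: 0% = DMSO wells with peroxide and 100% = DMSO wells without peroxide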
# Tb MetRS inh – T. brucei MetRS inhibitors, primary screen, biochemical, luminescence; inhibition, % at 11.9 µM; purified T. brucei MetRS, ATP depletion, Kinase-Glo luminescence; methionyl-tRNA synthetase (Trypanosoma brucei brucei); 360,000 compounds, 0.4% hits;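 active = inhibition above a per-plate cutoff of the control wells' mean inhibition plus 3 SD, cut at about 5.5% in these data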;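 also: 0% = DMSO wells median and 100% = median of wells with control inhibitor compound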
#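 Measured by: Kinase-Glo luciferase luminescence reporting remaining unconsumed ATP. Material: purified T. brucei MetRS enzyme. Doses: 11.9 µM compound single dose, 0.9% DMSO. Medium: HEPES buffer containing pyrophosphatase, BSA, spermine, DTT. Times: 15 min preincubation, 2 h reaction, all 25 °C. Reagent: methionine, ATP and bulk E. coli tRNA.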
# PKA-R1A activ – activators of PKA-R1A holoenzyme, primary screen, biochemical, fluorescence polarization, Cy5-IP20, bovine R1A, mouse PKAc; PKA-R1A dissociation; scaled: DMSO 0%, 113 µM cGMP 100%; activation, % at 11.4 µM; cAMP-dependent protein kinase type I-alpha regulatory subunit (Bos taurus) + …; 340,000 compounds, 0.083% hits;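 active = percent activation above the mean of all tested compounds plus 3 SD, cut at about 19% in these data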;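 also: higher means more PKAc released from R1A so a rise in polarization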
# PKA-R2B activ – activators of PKA-R2B holoenzyme, primary screen, biochemical, fluorescence polarization, Cy5-IP20, human; activation, % at 11.4 µM; PKA-R2B holoenzyme dissociation; R2B truncated from residue 108, S112A mutant; 0% DMSO only, 100% 113 µM cGMP; 340,000 compounds, 0.079% hits; AID 504700, 2011;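 active = activation above a cutoff set at the mean over all compounds plus 3 SD, cut at about 18% in these data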;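 also: higher means more holoenzyme dissociation and a rise in polarization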
# Rin1 Abl inh – inhibitors of Rin1-Abl protein binding, primary screen, biochemical, TR-FRET | inhibition, % at 7.35 µM | 360,000 compounds, 0.4% hits; in the data active = inhibition above about 5%, passing the limit was not always enough
# TbMetRS confirm – T. brucei MetRS inhibitors, confirmation, biochemical, luminescence; shares compounds with Tb MetRS inh; 1,400 compounds, 93% hits; inhibition, % at 11.9 µM; T. brucei MetRS enzyme, luminescence (ATP depletion); in the data active = inhibition above about 7%
# Jurkat cytotox – Jurkat T cell cytotoxicity, cytotoxicity control for T. brucei MetRS inhibitor project, luminescence, high throughput; shares compounds with Tb MetRS inh; Jurkat cells viability, ATP luminescence; inhibition, % at 8.3 µM; 1,400 compounds, 12% hits; AID 624413, 2012; in the data active = inhibition above about 15%;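 also: 0% = vehicle and 100% = reference inhibitor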
# Tb MetRS inh FP – T. brucei MetRS inhibitors, orthogonal assay for T. brucei MetRS inhibitor project, biochemical, fluorescence polarization; AID 651607, 2012; shares compounds with Tb MetRS inh; inhibition, % at 11.9 µM; 1,400 compounds, 44% hits; purified T. brucei MetRS; in the data active = inhibition above about 17%;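 also: 0% = vehicle wells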
# Numbers without * were called inactive; . = no result given.
SMILES,Cardio protect,Tb MetRS inh,PKA-R1A activ,PKA-R2B activ,Rin1 Abl inh,TbMetRS confirm,Jurkat cytotox,Tb MetRS inh FP
O=C1NC(CCO)C(=O)NC1CCO (stereo unspecified),3.4,0.0,7.3,-2.9,0.2,.,.,.
CC1(C)C2C/C(=N\O)C(C)(/[N+]([O-])=C/c3cccc([N+](=O)[O-])c3)CC21 (stereo unspecified),-16.8,-0.7,-12.9,0.6,1.4,.,.,.
O=C(Nc1ccccc1OC(F)F)c1ccc(-n2cncn2)c([N+](=O)[O-])c1,2.1,18.8*,-1.4,-1.4,2.1,51.7*,-10.1,21.8*
Cc1ccc2nc(CCc3nc4ccc(C)cc4[nH]3)[nH]c2c1,0.7,6.4*,-6.7,-2.1,2.5,11.1*,3.1,4.6
O=C(CSc1nc2ncc(Cl)cc2[nH]1)Nc1cccc(F)c1,-11.2,21.2*,-0.1,3.5,0.5,46.6*,2.0,23.0*
COc1ccccc1NS(=O)(=O)c1cccc(C(=O)NCc2ccco2)c1,6.4,0.1,-1.4,-4.2,-3.7,.,.,.
Cc1cc(Br)ccc1NC(=O)CNC(=O)c1ccc(-n2cncn2)c([N+](=O)[O-])c1,-4.1,26.8*,8.5,-3.3,0.5,63.1*,0.8,29.4*
Cc1ccc(-c2cc(C(=O)N/N=C/c3cccnc3)c3ccccc3n2)cc1C,-10.8,-0.7,.,.,-1.2,.,.,.
CCc1ccc(N(C(=O)c2snc(C(N)=O)c2N)C(C(=O)NC2CCCC2)c2ccncc2)cc1 (stereo unspecified),17.7,-0.1,4.5,6.1,2.6,.,.,.
CN(C)c1cc(Cl)c2nonc2c1N,-1.2,5.7*,-2.4,5.9,-4.3,3.6,0.1,2.0
CCn1c(N2CCN(C(=O)c3ccco3)CC2)nc2ccccc21,-0.6,0.0,3.1,-3.2,-3.8,.,.,.
COc1ccc(OC)c(CN2C(=O)CN(S(C)(=O)=O)CC2(C)C(=O)NC(C)C)c1 (stereo unspecified),.,-0.4,.,.,.,.,.,.
CCc1nc2c(OCC3COc4ccccc4O3)cccn2c1N(C)C(=O)c1cccs1 (stereo unspecified),-6.3,-0.4,.,.,-1.8,.,.,.
O=C1CCC(C(=O)N2CCC(CO)CC2)CN1Cc1ccc(Cl)cc1 (stereo unspecified),-0.7,-0.3,9.1,-5.8,0.0,.,.,.
Clc1ccc(OCc2nnc(SCc3nc4ccccc4[nH]3)n2Cc2ccco2)cc1,-15.0,10.9*,3.1,-5.1,3.8,84.0*,20.9*,66.3*
O=C(CSc1ccc(-c2nc3ccccc3[nH]2)cn1)N1CCN(C(=O)c2ccco2)CC1,25.8,7.8*,-11.1,-0.9,-1.0,14.7*,15.2*,12.3
CCN1C(=O)C(CC(=O)Nc2ccc(OC)cc2)N(CCc2ccc(F)cc2)C1=S (stereo unspecified),-6.4,38.8*,-5.8,-13.4,2.0,45.7*,8.7,33.0*
O=C1CNc2ccc(C(=O)N3CCN(c4ccccn4)CC3)cc2N1,6.9,-0.1,-11.2,-3.6,-3.8,.,.,.
O=C(NCc1nc2ccccc2[nH]1)C1=C[C@H](c2ccc(C(F)(F)F)cc2)C[C@H](OCCCCO)O1,12.0,30.6*,0.7,4.3,-1.0,69.0*,9.0,38.0*
Clc1ccc(OCc2nc(-c3ccccn3)no2)c(Br)c1,-29.9,5.8*,2.2,-7.6,1.5,6.5*,7.9,8.4
Fc1cccc(CSc2nc3ncc(Cl)cc3[nH]2)c1,-3.9,6.4*,.,.,1.3,7.3*,5.4,-0.5
CCCCN(C)Cc1c(C)[nH]c2ccc(C)cc2c1=O,-1.5,10.5*,7.8,1.3,0.5,21.1*,-3.8,5.7
Cc1ccc(Cl)cc1N1CCN(S(=O)(=O)c2ccc3c(c2)CC(=O)N3C)CC1,-2.8,-0.2,2.7,-4.9,0.6,.,.,.
COc1ccccc1/C=N/NC(=O)c1cccc2ccccc12,-4.3,-0.2,-3.7,-7.3,-3.4,.,.,.
O=C(NC1CCCCC1)N1CCC(c2nc3ccc(Cl)cc3[nH]2)CC1,9.1,7.8*,-3.1,-0.8,3.3,11.9*,12.4,6.5
SMILES,Cardio protect,Tb MetRS inh,PKA-R1A activ,PKA-R2B activ,Rin1 Abl inh,TbMetRS confirm,Jurkat cytotox,Tb MetRS inh FP
CC(C)Cc1nnc(NC(=O)c2ccc(-n3cncn3)c([N+](=O)[O-])c2)s1,1.8,1.4,-2.4,-0.9,-1.0,.,.,.
CCN1C/C(=C/c2ccc(OC)c(O)c2)C(=O)/C(=C/c2ccc(OC)c(O)c2)C1,16.2,-0.6,-11.8,-6.1,5.2,.,.,.
O=C(Cc1nc2ccccc2[nH]1)c1ccc(Br)cc1,1.0,10.8*,-9.8,10.1,-0.1,2.3,9.5,5.8
N/N=C(/Cc1nc2ccccc2[nH]1)c1ccc([N+](=O)[O-])cc1,-13.3,6.0*,11.1,-10.4,2.8,87.6*,-0.4,66.0*
C=CCNC(=S)NNC(=O)c1ccc(=O)n(Cc2ccccc2)c1,1.8,12.7*,.,.,2.5,23.6*,1.4,9.1
COc1cc(/C=N/Nc2nc(=O)[nH]nc2C)cc([N+](=O)[O-])c1O,8.1,-0.7,10.8,-8.2,-10.4,.,.,.
O=C(Cn1c(NCCO)nc2ccccc21)c1ccc([N+](=O)[O-])cc1,-0.5,19.6*,-23.1,-6.8,-1.2,3.2,6.4,7.5
Cc1ccc(NC(=O)CSCC(=O)N2CCN(Cc3ccc4c(c3)OCO4)CC2)cc1,-4.7,-0.1,-1.2,-0.9,-1.4,.,.,.
CC(C)CC1NC(=O)N(CCCCN2C(=O)c3ccccc3C2=O)C1=O (stereo unspecified),-7.8,8.8*,7.0,10.6,0.9,1.7,1.7,-2.5
OCCNc1nc(Nc2cccc(O)c2)nc2ccccc12,6.3,17.5*,0.2,-0.6,-1.3,43.5*,1.8,14.2
CC(C)(C)S(=O)N1Cc2cn(Cc3ccccc3)c(=O)cc2[C@H]1CCO (stereo partly specified),4.0,-0.7,-16.0,2.0,-4.6,.,.,.
